Activity data for 17 molecules are collected here from ChEMBL document CHEMBL5532703, “A new class of 7-deazaguanine agents targeting autoimmune diseases: dramatic reduction of synovial fibroblast IL-6 production from human rheumatoid arthritis patients and improved performance against murine experimental autoimmune encephalomyelitis” (RSC Med Chem, 2024).

Each structure is given as a SMILES string. Calls of active or inactive are those of the source. The rule behind the calls is not given here.

The test system of assay [1] is Synovial fibroblasts. In words: Anti-inflammatory activity in human Synovial fibroblasts derived from rheumatoid arthritis patient assessed as reduction in TNF-alpha induced IL-6 production at 200 uM measured after 72 hrs by ELISA. It is filed as functional, cell-based. The procedure, abridged:
(§1)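 Synovial fibroblasts came from collagenase-digested (1 mg/mL, 4 h, 37 °C) RA patient biopsies, grown in RPMI-1640 with 10% FCS and used at passages 3–8. Cultures were stimulated with TNFα (10 ng/mL) while exposed to compound, with medium and compound renewed at 24 h. Supernatants were collected at 72 h for IL-6 ELISA, relative to a 4% DMSO/PBS vehicle control.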
Background: An ELISA detects its analyte on a solid surface through an enzyme-linked reagent.

Assay [2] concerns Mus musculus. In words: Anti-inflammatory activity in complete Freund's adjuvant/MOG (35 to 55 residues)/pertussis toxin-induced experimental autoimmune encephalomyelitis C57BL/6 mouse model assessed as decrease in disease progression at 16 mg/kg,ip administration observed after 2 days. The class given is functional, organism-based. The settings on record: time 2.0 day. In a few lines:
(§2)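 Female C57BL/6 mice, 10–12 weeks old and about 20 g, with EAE induced by s.c. CFA/MOG plus i.p. pertussis toxin on days 0 and 2. Mice entered the study at clinical score 1.5–2, which was day 0, and were randomised. Each received 200 µL i.p. daily for 7 days of 4 mM compound (equimolar dosing) in 4% DMSO/PBS, made fresh. Vehicle controls were used, n = 4–5, with clinical scores recorded daily post treatment.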

Assay [3] concerns Mus musculus. In words: Anti-inflammatory activity in complete Freund's adjuvant/MOG (35 to 55 residues)/pertussis toxin-induced experimental autoimmune encephalomyelitis C57BL/6 mouse model assessed as decrease in disease progression at 15 mg/kg,ip administration observed after 3 days. The class given is functional, organism-based. The following applies: time 3.0 day. In a few lines:
as §2

The subject of assay [4] is Mus musculus. In words: Anti-inflammatory activity in complete Freund's adjuvant/MOG (35 to 55 residues)/pertussis toxin-induced experimental autoimmune encephalomyelitis C57BL/6 mouse model assessed as decrease in disease progression at 15 mg/kg,ip administration observed after 1 day. It is filed as functional, organism-based. In a few lines: as §2
In assay [5] the test system is Synovial fibroblasts. In words: Anti-inflammatory activity in human Synovial fibroblasts derived from rheumatoid arthritis patient assessed as reduction in TNF-alpha induced IL-6 production measured after 72 hrs by ELISA. The class given is functional, cell-based. The procedure, abridged:
as §1

Assay [6] has as its system Mus musculus. In words: Anti-inflammatory activity in complete Freund's adjuvant/MOG (35 to 55 residues)/pertussis toxin-induced experimental autoimmune encephalomyelitis C57BL/6 mouse model assessed as decrease in disease progression at 15 mg/kg,ip administration observed after 7 days. It is filed as functional, organism-based. The settings on record: time 7.0 day. In a few lines: as §2

The subject of assay [7] is Mus musculus. In words: Anti-inflammatory activity in complete Freund's adjuvant/MOG (35 to 55 residues)/pertussis toxin-induced experimental autoimmune encephalomyelitis C57BL/6 mouse model assessed as decrease in disease progression at ip administration observed after 4 days. The following applies: time 4.0 day. It is filed as functional, organism-based. The procedure, abridged: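 EAE in female C57BL/6 mice, induced with CFA/MOG s.c. and pertussis toxin i.p. Mice were enrolled at clinical score 1.5–2 and randomised, then dosed i.p. daily with compound diluted to 4 mM in 4% DMSO/PBS, 200 µL per mouse. This was a 4-day study, n = 5, with 4% DMSO/PBS vehicle controls. Clinical score was tracked daily after treatment started.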

The test system of assay [8] is Mus musculus. In words: Anti-inflammatory activity in complete Freund's adjuvant/MOG (35 to 55 residues)/pertussis toxin-induced experimental autoimmune encephalomyelitis C57BL/6 mouse model assessed as decrease in disease progression at 9 mg/kg,ip administration observed after 7 days. It is filed as functional, organism-based. The following applies: time 7.0 day. In a few lines: as §2

The subject of assay [9] is Mus musculus. In words: Anti-inflammatory activity in complete Freund's adjuvant/MOG (35 to 55 residues)/pertussis toxin-induced experimental autoimmune encephalomyelitis C57BL/6 mouse model assessed as decrease in disease progression at 9 mg/kg,ip administration observed after 3 days. It is filed as functional, organism-based. The settings on record: time 3.0 day. The procedure, abridged: as §2

For assay [10], the system named is Mus musculus. In words: Anti-inflammatory activity in complete Freund's adjuvant/MOG (35 to 55 residues)/pertussis toxin-induced experimental autoimmune encephalomyelitis C57BL/6 mouse model assessed as decrease in disease progression at 16 mg/kg,ip administration observed after 1 day. It is filed as functional, organism-based. The procedure, abridged: as §2

Turning to `Nc1nc2[nH]cc(CNCCC(c3ccccc3)c3ccccc3)c2c(=O)[nH]1`, the outcome in [1] was Active.

For the molecule `Nc1nc2[nH]cc(CNCC[C@@H](O)c3ccccc3)c2c(=O)[nH]1`, in assay [1], the outcome was Active. With `CC(C)(CCNCc1c[nH]c2nc(N)[nH]c(=O)c12)c1ccccc1`, the result in assay [2] and in [1] was Active. In the case of `CC(CCNCc1c[nH]c2nc(N)[nH]c(=O)c12)c1ccccc1` (stereo unspecified), in [1], the outcome was Active. Same read-out and setting: next, `Nc1nc2[nH]cc(CNCCNc3ccccc3)c2c(=O)[nH]1`: “Active”; `Nc1nc2[nH]cc(CNCCCc3ccsc3)c2c(=O)[nH]1`: “Active”. In the case of `Nc1nc2[nH]cc(CNCCCc3ccccc3)c2c(=O)[nH]1`, the outcome in assay [3], in [4] and in assay [6] was Active. Also, the Activity result in assay [5] was “Dose-Dependent Effect”. Turning to `C[C@H](CCNCc1c[nH]c2nc(N)[nH]c(=O)c12)c1ccccc1`, in assay [1], the result was inactive. Same read-out and setting: next, `CCC(CC)(CCNCc1c[nH]c2nc(N)[nH]c(=O)c12)c1ccccc1`: “Active”. Consider `Nc1nc2[nH]cc(CNCCC3(c4ccccc4)CC3)c2c(=O)[nH]1`, for which the outcome in [1] was Active. Turning to `Nc1nc2[nH]cc(CNCCC3(c4ccccc4)SCCS3)c2c(=O)[nH]1`, in assay [1], the result was inactive. Regarding `Nc1nc2[nH]cc(CNOCCc3ccccc3)c2c(=O)[nH]1`, the outcome in assay [7] and in assay [1] was Active.

As for `Nc1nc2[nH]cc(CNCC[C@H](O)c3ccccc3)c2c(=O)[nH]1`, the outcome in assay [1] was Active. As for `Nc1nc2[nH]cc(/C=N/O)c2c(=O)[nH]1`, the outcome in [8] and in assay [1] was Active. As to `Nc1nc2[nH]cc(/C=N/OCc3ccccc3)c2c(=O)[nH]1`, the outcome in assay [1] was Active. For `CO/N=C/c1c[nH]c2nc(N)[nH]c(=O)c12`, in [8], the result was inactive. The outcome in [1] and in assay [9] was Active. For the molecule `Nc1nc2[nH]cc(CNCCC(=O)c3ccccc3)c2c(=O)[nH]1`, the result in assay [10] and in [1] was Active.
